Measured values: ChEMBL document CHEMBL5653613 (Mol Cancer Ther, 2013)
Calls of active or inactive are those of the source. The calls are words filed in the database; no cut-off is given here.

Experiments:
[1] = Cmax in athymic mouse xenografted with human GTL-16 cells at 6.25 mg/kg, po qd for 14 days consecutively; assay type: ADME, organism-based; conditions: in vivo, time 14 day
[2] = Cmax in athymic mouse xenografted with human GTL-16 cells upto 50 mg/kg, po qd for 14 days consecutively; assay type: ADME, organism-based; conditions: in vivo, time 14 day
T47D [3] = assay: Cytotoxicity against human T47D cells at 1 to 2.5 umol/L incubated for 72 hrs by MTS assay; assay type: functional, cell-based; conditions: dose 1-2.5 µmol/L
MCF7 [4] = assay: Induction of apoptosis in human MCF7 cells assessed as necrotic cells at 5 umol/L incubated for 3 days by Annexin V/PI staining based flow cytometry (reference value: 0.4 %); assay type: functional; conditions: dose 5 µmol/L; time 3 day; at 5 µM
T47D [5] = assay: Induction of apoptosis in human T47D cells assessed as necrotic cells at 5 umol/L incubated for 3 days by Annexin V/PI staining based flow cytometry (reference value: 0.6 %); assay type: functional; conditions: dose 5 µmol/L; time 3 day; at 5 µM
ZR-75-1 [6] = assay: Induction of apoptosis in human ZR-75-1 cells assessed as early cells at 5 umol/L incubated for 3 days by Annexin V/PI staining based flow cytometry (reference value: 0.5 %); assay type: functional; conditions: dose 5 µmol/L; time 3 day; at 5 µM
ZR-75-1 [7] = assay: Induction of apoptosis in human ZR-75-1 cells assessed as necrotic cells at 5 umol/L incubated for 3 days by Annexin V/PI staining based flow cytometry (reference value: 0.7 %); assay type: functional; conditions: dose 5 µmol/L; time 3 day; at 5 µM
T47D [8] = assay: Induction of apoptosis in human T47D cells assessed as cell death at 5 uM; assay type: functional, cell-based; conditions: TDE = time-dependent effect
ZR-75-1 [9] = assay: Induction of polyploidy in human ZR-75-1 cells at 10 umol/L incubated for 72 hrs by microscopic analysis relative to control; assay type: functional; conditions: dose 10 µmol/L, at 10 µM
In short: (§1)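 Cells stained with Hema-3 and photographed under a light microscope with CCD camera. Polyploid cells scored as percent of the population.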

MCF7 [10] = assay: Induction of polyploidy in human MCF7 cells at 5 uM incubated for 72 hrs by microscopic analysis; assay type: functional, cell-based; in short: as §1
T47D [11] = assay: Induction of polyploidy in human T47D cells with RON-/- at 5 umol/L incubated for 72 hrs followed by media replacement without compound measured upto 10 days by microscopic analysis; assay type: functional, cell-based; conditions: dose 5.0 µmol/L
ZR-75-1 [12] = assay: Induction of polyploidy in human ZR-75-1 cells with RON-/- at 5 umol/L incubated for 72 hrs followed by media replacement without compound measured upto 10 days by microscopic analysis; assay type: functional, cell-based; conditions: dose 5.0 µmol/L
MCF7 [13] = assay: Induction of polyploidy in human MCF7 cells assessed as cells with 4N chromosome contents at 5 uM incubated for 24 hrs by PI staining based flow cytometry (reference value: 36); assay type: functional
MCF7 [14] = assay: Induction of polyploidy in human MCF7 cells assessed as cells with 4N chromosome contents at 5 uM incubated for 48 hrs by PI staining based flow cytometry (reference value: 36); assay type: functional
MCF7 [15] = assay: Induction of polyploidy in human MCF7 cells assessed as cells with 4N chromosome contents at 5 uM incubated for 72 hrs by PI staining based flow cytometry (reference value: 36); assay type: functional
T47D [16] = assay: Induction of polyploidy in human T47D cells assessed as cells with 8N chromosome contents at 5 uM incubated for 24 hrs by PI staining based flow cytometry (reference value: 0); assay type: functional
T47D [17] = assay: Induction of polyploidy in human T47D cells assessed as cells with 8N chromosome contents at 5 uM incubated for 48 hrs by PI staining based flow cytometry (reference value: 0); assay type: functional
T47D [18] = assay: Induction of polyploidy in human T47D cells assessed as cells with 4N chromosome contents at 5 uM incubated for 72 hrs by PI staining based flow cytometry (reference value: 35); assay type: functional
ZR-75-1 [19] = assay: Induction of polyploidy in human ZR-75-1 cells assessed as cells with 2N chromosome contents at 5 uM incubated for 24 hrs by PI staining based flow cytometry (reference value: 48); assay type: functional
ZR-75-1 [20] = assay: Induction of polyploidy in human ZR-75-1 cells assessed as cells with 16N chromosome contents at 5 uM incubated for 24 hrs by PI staining based flow cytometry (reference value: 0); assay type: functional
ZR-75-1 [21] = assay: Induction of polyploidy in human ZR-75-1 cells assessed as cells with 8N chromosome contents at 5 uM incubated for 72 hrs by PI staining based flow cytometry (reference value: 0); assay type: functional
ZR-75-1 [22] = assay: Induction of polyploidy in human ZR-75-1 cells assessed as cells with 16N chromosome contents at 5 uM incubated for 72 hrs by PI staining based flow cytometry (reference value: 0); assay type: functional
T47D [23] = assay: Disruption of microtubule dynamics in human T47D cells assessed as condensed irregular-shaped chromosomes at 5 umol/L incubated for 24 hrs by immunofluorescence staining based analysis; assay type: functional, cell-based; conditions: dose 5.0 µmol/L
In short: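 T-47D cells (1 × 10^6/dish) in RPMI-1640 with 5% FBS were treated with or without 5 µmol/L for 24, 48 and 72 h. Cells were fixed in cold acetone and stained with mouse anti-α-tubulin or anti-γ-tubulin, then an FITC anti-mouse IgG secondary, plus DAPI. Fluorescence microscopy, 200× magnification.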

T47D [24] = assay: Induction of cell cycle arrest at metaphase in human T47D cells assessed as disorganization of multipolar mitotic spindles at 5 umol/L preincubated for 24 hrs followed by extensive compound washout and subsequent culturing in compound-free media measured upto 120 mins by immunofluorescence staining based analysis; assay type: functional; conditions: dose 5.0 µmol/L
In short: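 T-47D cells were treated at 37°C with 5 µmol/L for 24 h, washed extensively, then cultured in DMEM with 10% FBS for 30, 60 and 120 min. α- and γ-tubulin were detected by immunofluorescence with DAPI, imaged at 400×. The control was a 24 h preincubation with 5 µmol/L RO-3306. One of 2 experiments.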

MCF7 [25] = assay: Downregulation of histone H3 expression in human MCF7 cells at 5 umol/L incubated upto 72 hrs by Western blot analysis; assay type: functional, cell-based; conditions: dose 5.0 µmol/L
In short: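 Cells were treated with 5 µmol/L for 0, 24, 48 and 72 h. Lysates were immunoblotted for AURK-B, phospho-Ser10 histone H3 and total histone H3, with β-actin reprobe as the loading control. Detection by enhanced chemiluminescence.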

[26] = (§2) Effect on cisplatin resistance in human T47D cells with compound-induced polyploidy assessed as change in cisplatin-induced cytotoxicity by measuring increase in cisplatin IC50 at 5 umol/L preincubated for 72 hrs followed by compound washout and subsequent cisplatin treatment for 72 hrs by MTS assay; assay type: functional, cell-based
[27] = as §2, with “methotrexate” for “cisplatin”, “methotrexate-induced” for “cisplatin-induced”; assay type: functional, cell-based
[28] = as §2, with “methotrexate” for “cisplatin”, “ZR-75-1” for “T47D”, “methotrexate-induced” for “cisplatin-induced”; assay type: functional, cell-based
In short: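 Cells were first given the inducing compound for 72 h in 100-mm dishes. Polyploid cells were collected, washed and replated at 5,000 cells/well, with untreated cells at the same density as control. Methotrexate was added over a concentration range for 72 h, in triplicate. Viability was read by MTS assay and the IC50 calculated; 1 of 3 experiments shown.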

T-47D (Homo sapiens) [29] = assay: Disruption of microtubule dynamics in human T-47D cells at 5 umol/L incubated upto 72 hrs by immunofluorescence staining based analysis; conditions: dose 5.0 µmol/L
T-47D (Homo sapiens) [30] = assay: as above; conditions: dose 5.0 µmol/L; remark: listed apart in the source

With `CCOc1ccn(-c2ccc(F)cc2)c(=O)c1C(=O)Nc1ccc(Oc2ccnc(N)c2Cl)c(F)c1` [BMS-777607] as the compound, how does the Cmax [1] read?
Its Cmax is 4.5 µM.

What about the Cmax [2] of the same compound?
The Cmax was 43.7 µM.

And the Activity (T47D [3])?
Its Activity is “inactive”.

And the Activity (MCF7 [4])?
Its Activity is 0.5%.

What about the Activity (T47D [5]) of the same compound?
The Activity was 2.4%.

And the Activity (ZR-75-1 [6])?
Its Activity is 2.3%.

What about the Activity (ZR-75-1 [7]) of the same compound?
Its Activity is 1.8%.

What about the Activity (T47D [8]) of the same compound?
Its Activity is “Tde”.

What about the Activity (ZR-75-1 [9]) of the same compound?
The Activity was 88%.

And the Activity (MCF7 [10])?
The Activity was “Active”.

And the Activity (T47D [11])?
Its Activity is “Active”.

What about the Activity (ZR-75-1 [12]) of the same compound?
The Activity was “Active”.

What about the Activity (MCF7 [13]) of the same compound?
Its Activity is 45.5.

And the Activity (MCF7 [14])?
The Activity was 38.

What about the Activity (MCF7 [15]) of the same compound?
Its Activity is 41.

And the Activity (T47D [16])?
The Activity was 26.

What about the Activity (T47D [17]) of the same compound?
The Activity was 23.

And the Activity (T47D [18])?
Its Activity is 20.

And the Activity (ZR-75-1 [19])?
The Activity was 15.5.

What about the Activity (ZR-75-1 [20]) of the same compound?
The Activity was 5.

And the Activity (ZR-75-1 [21])?
Its Activity is 20.

What about the Activity (ZR-75-1 [22]) of the same compound?
The Activity was 32.

And the Activity (T47D [23])?
Its Activity is “Active”.

And the Activity (T47D [24])?
The Activity was “Active”.

And the Activity (MCF7 [25])?
Its Activity is “inactive”.

What about the IC50 [26] of the same compound?
The IC50 was 9.1 nM.

And the IC50 [27]?
The IC50 was 585 nM.

And the IC50 [28]?
Its IC50 is 430 nM.

What about the Activity (T-47D (Homo sapiens) [29]) of the same compound?
The Activity was “Active”.

What about the Activity (T-47D (Homo sapiens) [30]) of the same compound?
Its Activity is “Active”.
